Measured values of several laboratories.
Lines come from different studies, so protocols differ.
Target: Serine/threonine-protein kinase RIO1 (RIOK1, Homo sapiens, UniProt Q9BRS2)
Sequence (Q9BRS2 1-568, as in one of the studies): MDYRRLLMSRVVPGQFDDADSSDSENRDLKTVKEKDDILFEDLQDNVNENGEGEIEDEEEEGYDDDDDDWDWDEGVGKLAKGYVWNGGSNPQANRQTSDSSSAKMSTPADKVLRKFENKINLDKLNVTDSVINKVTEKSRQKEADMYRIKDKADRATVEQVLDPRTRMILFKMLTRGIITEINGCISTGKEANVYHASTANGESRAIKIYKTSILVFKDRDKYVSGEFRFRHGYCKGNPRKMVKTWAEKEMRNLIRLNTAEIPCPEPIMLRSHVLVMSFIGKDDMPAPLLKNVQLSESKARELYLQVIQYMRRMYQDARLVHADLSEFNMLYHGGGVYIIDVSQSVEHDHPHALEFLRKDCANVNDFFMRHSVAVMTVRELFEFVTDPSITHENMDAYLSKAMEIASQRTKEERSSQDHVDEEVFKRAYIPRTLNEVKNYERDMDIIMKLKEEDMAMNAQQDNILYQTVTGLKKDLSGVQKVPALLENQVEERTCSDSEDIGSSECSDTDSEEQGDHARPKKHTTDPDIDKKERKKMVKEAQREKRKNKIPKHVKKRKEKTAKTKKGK

Structure (SMILES)	effect on	method	concentration	remaining binding
CCC(=N\O)/C(C)=C/c1ccc(F)cc1	cell-free assay	competition with immobilised ligand	1 µM	80%
C=CC(=O)N1CCC(C(=O)NCC(=O)N2CCN(c3nc(-c4cnc(N)nc4C(F)F)nc(N4CCOCC4)n3)CC2)CC1	binding	competition with immobilised ligand	1 µM	98%
O=C(NCc1ncc(C(F)(F)F)cc1Cl)c1ccc2c(c1)C1(CCS(=O)(=O)CC1)[C@@H](C1CC1)N2S(=O)(=O)c1ccc(F)cc1	cell-free assay	competition with immobilised ligand	1 µM	78%
CN(c1nccc(-c2cnn3ncccc23)n1)C1CC1	binding		1 µM	100%
FC(F)(F)Oc1cccc(-c2cnc3ccc(-c4ccncc4)nn23)c1	cell-free assay	competition with immobilised ligand	5 µM	17%
Cn1nc(C(=O)NCc2ccc(C(=O)O)cc2)cc1-c1ccc2[nH]ccc2c1	cell-free assay	competition with immobilised ligand	0.1 µM	76%
C[C@H]1CCN(c2nccc(-c3cnn4ncccc34)n2)C1	binding		1 µM	62%
COc1ccc2cc(OCC3(C(=O)O)CN(C(=O)c4ccc(F)cc4)C3)ccc2c1	cell-free assay	competition with immobilised ligand	1 µM	100%
CN(C)c1ncc(F)c(-c2cnn3ncccc23)n1	binding		1 µM	100%
O=C(NCCCN1CCOCC1)c1ccc(Nc2ncc(Cl)c(-c3ccc(Cl)s3)n2)cc1	binding	competition with immobilised ligand	1 µM	0.05%
COc1cnc(Nc2cccc(S(N)(=O)=O)c2)nc1N1CCN(c2ccccc2)CC1	binding	competition with immobilised ligand	1 µM	73%
Nc1ncc2c(n1)-c1c([nH]c3ccc(C#CC4CC4)cc13)CCCC2	binding	competition with immobilised ligand	1 µM	80%
Cn1cc(Cl)c2c(Oc3c(F)cc(Nc4cc(Cl)nc(N)n4)cc3F)ccnc21	cell-free assay	competition with immobilised ligand	0.1 µM	100%
O=C(c1ccc(Nc2nccc(-c3cc4ccccc4s3)n2)cc1)N1CCC(N2CCCC2)CC1	binding	competition with immobilised ligand	1 µM	0.1%
O=C(Nc1c[nH]nc1C(=O)NC1CCNCC1)c1cc(F)cc(F)c1	binding	competition with immobilised ligand	1 µM	68%
CC1CCCN1c1nccc(-c2cnn3ncccc23)n1 (stereo not shown)	binding		1 µM	100%
COc1ncc2cc3ccccc3nc2c1C#N	cell-free assay	competition with immobilised ligand	5 µM	93%
N#Cc1ccc(Nc2ccc3[nH]c(=O)[nH]c3c2)c(Cl)c1	cell-free assay	competition with immobilised ligand	1 µM	100%
N[C@@H]1CCN(c2nccc(-c3cnn4ncccc34)n2)C1	binding		1 µM	96%
O=C(NCCCN1CCOCC1)c1ccc(Nc2nccc(-c3cc4ccccc4s3)n2)cc1	binding	competition with immobilised ligand	1 µM	0.1%
CN(CCCC(F)(F)F)c1nccc(-c2cnn3ncccc23)n1	binding		1 µM	100%
Cc1nc(Cc2cccc(C(F)(F)F)c2)sc1-c1ccc(C(N)=O)nc1	cell-free assay	competition with immobilised ligand	1 µM	94%
